Source: PubChem BioAssay (several laboratories)
Sampled rows, rich in hits. Any-hit rate of the full collection: about 1.4%.
JMJD2C inh – inhibitors of GASC-1 histone demethylase, primary screen, biochemical, fluorescence, DELFIA europium; hit rate 0.069% among 330,000; AID 2099, 2009; Lysine-specific demethylase 4C (Homo sapiens), Q9H3R0; GST-JMJD2C(1-420) H3K9me3 demethylation; inhibition, % at 2.35 µM;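 active means more than half of a compound's replicate wells show inhibition beyond 50%, single wells judged on their own value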;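 further: signal counts dimethyl H3K9 product captured on neutravidin plate; 0% = median of DMSO wells and 100% = 0.3 times that DMSO median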
Target sequence (Q9H3R0 1-420 limits assumed): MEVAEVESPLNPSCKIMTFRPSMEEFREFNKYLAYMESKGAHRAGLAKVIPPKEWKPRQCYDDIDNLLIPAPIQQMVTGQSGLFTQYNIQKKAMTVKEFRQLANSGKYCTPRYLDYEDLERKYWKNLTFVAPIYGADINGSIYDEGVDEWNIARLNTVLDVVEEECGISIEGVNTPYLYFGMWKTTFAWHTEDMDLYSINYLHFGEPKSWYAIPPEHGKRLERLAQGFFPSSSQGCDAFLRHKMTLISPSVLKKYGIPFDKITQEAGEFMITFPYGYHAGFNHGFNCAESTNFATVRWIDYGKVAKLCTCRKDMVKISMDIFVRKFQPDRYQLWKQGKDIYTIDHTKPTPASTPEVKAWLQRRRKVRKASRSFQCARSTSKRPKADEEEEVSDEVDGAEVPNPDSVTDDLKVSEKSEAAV
T cell modulator – modulators of CD8 T cell-vesicle binding, primary screen, mouse 2C CD8+ T cells, flow cytometry; 2C CD8+ T cell-vesicle binding; active compounds read low; response (vesicle binding), % at 7 µM; hit rate 0.068% among 330,000;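 active means response, share of CD8 T cells binding vesicles, and their 90th percentile fluorescence all below set limits, cut at about 80% in these data, passing the limit was not always enough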;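 further: values below 100% mean blocked vesicle binding to the CD8+ T cells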
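Material: 2C TCR transgenic mouse naive CD8+ T cells, MACS-purified. Also added: QL9-charged Drosophila Ld/ICAM-1/B7-1 vesicles. Timing: binding 1.5 h at 37 °C. Measured by: high-throughput flow cytometry with anti-B7-1 and anti-CD8 staining. Read-out: percent CD8+ FL2 mean versus row control. Controls: Unloaded micro-vesicles (low), QL9 vesicles with 0.7% DMSO (high).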
Mot1-301 SUMO – yeast Mot1-301 growth rescue at high temperature, primary screen, SUMOylation pathway inhibitor project, S. cerevisiae, ATP luminescence, 38.5C | S. cerevisiae Mot1-301 growth rescue; percent above DMSO median, 100 means doubled | hit rate 1% among 320,000 | growth rescue, % at 18.8 µM;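 active means every valid replicate shows activation above 250% relative to neutral control wells; inactive means the rest, any valid replicate at or below 250%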;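 further: OY570 slx delta 5 strain wells were the positive control but not used for scaling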
HIF activator – HIF pathway transcriptional activators, primary screen, cell-based, U2OS HRE-luciferase, luminescence. U2OS HRE-luciferase reporter; normalized: DMSO 0%, desferrioxamine 100%. activation, % at 7.5 µM (by protocol). hit rate 0.32% among 300,000. AID 1910, 2009;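 active means mean activation of at least 10% of the iron chelator positive control signal, with at least half of replicates also reaching 10%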
The depositor's hits bear a star; i = inactive; / = not tested or not shown; + = active, no number.

SMILES	JMJD2C inh	T cell modulator	Mot1-301 SUMO	HIF activator
COc1ccccc1OCc1nnc(SCC(=O)NCc2ccco2)n1-c1ccccc1	-13	92	8	423*
CN(c1cccc(Cl)c1)S(=O)(=O)c1cccc(C(=O)Nc2nc3ccccc3[nH]2)c1	2	306	12	+
CCOC(=O)c1c(S(=O)(=O)NCC(=O)Nc2ccc(OC)cc2)c(C)n(C)c1C	-14	689	2	0
Cc1ccc(C#N)c(SCCN2CCCCC2)n1	9	292	-4	-1
CCCC(=O)Nc1ccc(Cl)c(NC(=O)c2cccnc2)c1	5	0.0*	-6	0
COc1cccc(CCNC(=O)CC2C(=O)NCCN2Cc2ccc(C)o2)c1 (centres undefined)	-12	392	15	0
CC(C)Cc1nnc(NC(=O)c2ccc(N3CCCC3=O)cc2)s1	4	180	285*	0
O=C(COc1ccc(Cl)cc1[N+](=O)[O-])N1CCCCCC1	9	31*	0	2
CC1(C)CC(NC(=O)C23CCC(C)(C2Br)C3(C)C)CC(C)(C)N1 (centres undefined)	/	396	70	/
COc1cccc(OC)c1C(=O)Nc1cc(C)nn1-c1nc2ccccc2[nH]1	6	408	-5	1
CCc1cc(C(=O)Nc2ccccc2N2CCOCC2)sc1C	/	733	52	/
O=C(COc1ccccc1F)NCC(c1ccco1)N1CCCC1 (centres undefined)	8	50*	-18	-42
O=C(CSc1c[nH]c2ccccc12)NCc1ccc2c(c1)OCO2	-2	420	12	44*
Cc1ccc(C)c(CNS(=O)(=O)c2ccc3c(c2)C(C)(C)C(=O)N3C)c1	11	290	-15	12*
Cc1cc(NC(=O)c2ccccc2)n(-c2nc3ccccc3[nH]2)n1	1	379	-18	24*
COc1cc(/C=C/C(=O)c2ccc3c(c2)OCCO3)cc(Br)c1OCC(=O)N(C)C	-2	99	0	25*
Cc1ccc(N2CC(=O)Nc3c(sc4nc(C)cc(C)c34)C2=O)cc1	-1	290	25	26*
Cc1ccccc1C(=O)N1CCC(C(=O)N(CC(C)C)c2c(N)n(Cc3ccccc3)c(=O)[nH]c2=O)CC1	3	197	336*	0
CCN(CC)c1ccc(/C=N/Nc2nc(C)cc(=O)[nH]2)c(O)c1	-1	341	-10	57*
CN(Cc1c(C(=O)N2CCc3ccccc3C2)nc2ccc(Cl)cn12)C(C1CC1)C1CC1	-15	360	23	-1
CSCC[C@H](NC(=O)OC(C)(C)C)C(=O)N1CCC(C(=O)N[C@@H](C)C(=O)NCc2ccc(F)cc2)CC1	1	236	-7	0
COc1ccc2c(c1)cc(C(=O)N[C@H](C(=O)N1CCC[C@H]1C(=O)O)C(C)C)n2C	3	542	419*	0
CC(=O)Oc1oc(-c2ccccc2)nc1C=Nc1ccc(N(C)C)cc1	13	279	-18	1
O=C(Nc1ccccc1O)c1ccc(NS(=O)(=O)c2cccc3cccnc23)cc1	0	175	-3	127*
Cc1onc(-c2c(Cl)cccc2Cl)c1C(=O)NNc1ccccc1	-8	698	318*	0
SMILES	JMJD2C inh	T cell modulator	Mot1-301 SUMO	HIF activator
O=C(NN=C(c1ccccc1)c1ccccn1)c1ccccc1	15	302	18	/
CC(C)NC(=O)C(=O)NCc1ccccn1	9	129	6	0
O=C1CCCCc2sc(Br)c([N+](=O)[O-])c2N1	-16	224	3	-6
CC1c2[nH]c3ccccc3c2CCN1C(=O)Nc1ccccc1 (centres undefined)	5	189	14	0
Cc1nc(-n2[nH]c3c(c2=O)CCCC3)[nH]c(=O)c1Cc1ccccc1	14	415	63	12*
CCCCc1cc(=O)oc2cc(OCC(=O)N[C@@H](Cc3ccccc3)C(=O)O)ccc12	6	589	523*	0
CC(C)C1C(C#N)=C(N)Oc2n[nH]c(-c3ccccc3)c21 (centres undefined)	-11	163	59	0
CC(C)C(=O)Nc1ccc(N2CCCC2)c(Cl)c1	8	413	497*	1
COc1ccc(-c2cn(CCC(=O)NCc3ccc(C)cc3)c(-c3ccncc3)n2)cc1	-6	208	13	0
Cc1ccc(CNC(=O)c2ccc(S(=O)(=O)N(C)C)cc2)n1C	-8	326	104	0
COc1ccccc1NC(=O)c1ccc(N2CC3CC(C2)c2cccc(=O)n2C3)c(NC(=O)c2ccncc2)c1 (centres undefined)	-4	892	-6	0
COc1ccc(C2=CC(=O)CC(c3ccc(OC)cc3)C2)cc1 (centres undefined)	-6	131	673*	1
CCOc1ccc(CCNC(=O)CCS(=O)(=O)c2ccc(Br)cc2)cc1OCC	-18	147	1	-1
COCCN(C(=O)COC(=O)CCc1c[nH]c2ccccc12)c1c(N)n(Cc2ccccc2)c(=O)[nH]c1=O	-17	478	13	0
Cc1cccc2cc(C#N)c(SCCN3CCCCC3)nc12	102*	252	97	3
O=C(Cn1cnc(S(=O)(=O)N2CCCC2)c1)Nc1cccc(F)c1	-1	i	-14	0
COc1ccc(CNS(=O)(=O)c2cn(C)c(=O)n(C)c2=O)cc1	3	271	-7	0
C[C@H](CO)N1C[C@H](C)[C@@H](CN(C)Cc2ccc(Cl)c(Cl)c2)Oc2ccc(NC(=O)Cn3cnnn3)cc2C1=O	22	223	7	/
CC(C)(C)C1=NN=C2c3ccccc3C(=O)C21 (centres undefined)	11	10	675*	-6
Cc1ccc(/C=N/NC(=O)c2c(-c3ccccc3)noc2C)c(O)c1	3	141	6	18*
CC(=O)C1[C@H](N(C)C)CC2C3CC=C4CC(O)CC[C@]4(C)C3CC[C@@]21C (some centres undefined)	-21	289	-1	-3
COc1nccc(C(F)(F)F)c1C(=O)NC(=O)Nc1ccccc1	4	317	0	140*
O=C(C1CCCN(C2CC(=O)N(c3ccc(Cl)cc3)C2=O)C1)N1CCCC1 (centres undefined)	-2	511	266*	0
O=C(N/N=C/c1cc2cc3c(cc2nc1Cl)OCO3)c1ccncc1	-2	497	0	345*
CN1CCN(Cc2nc3ccccc3c(=O)n2Cc2nc(-c3ccc4ccccc4c3)cs2)CC1	-3	176	14	-3
O=C(N/N=C/c1cccnc1)c1ccc(NC(=O)c2ccc(Cl)cc2)cc1	-1	250	-2	39*
Cc1ncc(CO)c(/C=N/NC(=O)c2ccc(O)cc2)c1O	11	292	0	-1
